Experimental data from ChEMBL document CHEMBL1128398, “Structure-activity relationship of alpha-galactosylceramides against B16-bearing mice” (1995).

How the values were obtained:
Homo sapiens [1] = species on record: Homo sapiens; assay: Lymphocyte Proliferation Stimulatory effect on human umbilical cord blood at 100 ng/mL and measured for [3H]TdR (tritium-thymidine) uptake (percent of control); assay type: functional
In short: (§1)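 Mononuclear cells were isolated from human peripheral blood or umbilical cord blood and plated at 1 × 10^5 cells/well in RPMI 1640 with 10% autologous plasma, with compound. After 4 days of incubation, a 6 h [3H]TdR pulse was given and uptake was counted by scintillation. Run in triplicate.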

Homo sapiens [2] = species on record: Homo sapiens; assay: Lymphocyte Proliferation Stimulatory effect on human umbilical cord blood at 1 ng/mL and measured for [3H]TdR (tritium-thymidine) uptake (percent of control); assay type: functional; in short: as §1
Homo sapiens [3] = species on record: Homo sapiens; assay: Lymphocyte Proliferation Stimulatory effect on human umbilical cord blood at 10 ng/mL and measured for [3H]TdR (tritium-thymidine) uptake (percent of control); assay type: functional; in short: as §1
Homo sapiens [4] = species on record: Homo sapiens; assay: Lymphocyte Proliferation Stimulatory effect on human peripheral blood at 1 ng/mL and measured for [3H]TdR (tritium-thymidine) uptake (percent of control); assay type: functional; in short: as §1
Homo sapiens [5] = species on record: Homo sapiens; assay: Lymphocyte Proliferation Stimulatory effect on human peripheral blood at 10 ng/mL and measured for [3H]TdR (tritium-thymidine) uptake (percent of control); assay type: functional; in short: as §1
Homo sapiens [6] = species on record: Homo sapiens; assay: Lymphocyte Proliferation Stimulatory effect on human peripheral blood at 100 ng/mL and measured for [3H]TdR (tritium-thymidine) uptake (percent of control); assay type: functional; in short: as §1
B16 [7] = assay: Tumor Growth Inhibitory effect (TGIR) on mice subcutaneously inoculated with B16 cells (chemotherapeutic agent, mitomycin C (MMC)); assay type: functional, Mus musculus; set-up: concentration or dose not given beside the values
In short: (§2)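 Groups of six female BDF1 mice received B16 melanoma (1 × 10^6 cells/mouse) s.c. on day 0. AGL analogues were given i.v. at 100 μg/kg on days 1, 5 and 9, and MMC at 5 mg/kg i.p. on day 1; controls were untreated. Tumor volume (length × width × height/2, by callipers) was read on days 8, 12, 16 and 20. TGIR = [1 − mean test volume/mean control volume] × 100, and the maximum value is reported.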

B16 [8] = assay: Tumor Growth Inhibitory effect (TGIR) on mice subcutaneously inoculated with B16 cells (compound alone (single)); assay type: functional, Mus musculus; set-up: concentration or dose not given beside the values; in short: as §2
B16 [9] = assay: Tumor Growth Inhibitory effect (TGIR) on mice subcutaneously inoculated with B16 cells (compound plus MMC); assay type: functional, Mus musculus; set-up: concentration or dose not given beside the values; in short: as §2
Mus musculus [10] = species on record: Mus musculus; assay: Lymphocyte Proliferation Stimulatory effect on Allogenic MLR at 10 ng/mL and measured for [3H]TdR (tritium-thymidine) uptake (percent of control); assay type: functional
In short: (§3)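 Responders were BALB/c spleen cells and stimulators were C57BL/6 spleen cells pretreated with MMC (50 μg/mL, 30 min). Both were plated at 1 × 10^5 cells in 10% FCS RPMI 1640, with compounds added at plating. Culture was at 37 °C in 5% CO2 for 2–3 days, then a 6 h [3H]TdR pulse with scintillation counting. Run in triplicate.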

Mus musculus [11] = species on record: Mus musculus; assay: Lymphocyte Proliferation Stimulatory effect on Allogenic MLR at 100 ng/mL and measured for [3H]-TdR (tritium-thymidine) uptake (percent of control); assay type: functional; in short: as §3
Mus musculus [12] = species on record: Mus musculus; assay: Lymphocyte Proliferation Stimulatory effect on Allogenic MLR at 0.1 ng/mL and measured for [3H]TdR (tritium-thymidine) uptake (percent of control); assay type: functional; in short: as §3
Mus musculus [13] = species on record: Mus musculus; assay: Lymphocyte Proliferation Stimulatory effect on Allogenic MLR at 1 ng/tritium-thymidine) uptake (percent of control); assay type: functional; in short: as §3

CCCCCCCCCCCCCCCCCCCCCCCCCC(=O)N[C@@H](CO[C@H]1O[C@H](CO)[C@H](O)[C@H](O)[C@H]1O)[C@H](O)[C@H](O)CCCCCCCCCCCCCC [RGI-7000]
Control (Homo sapiens [1]): 581%
Control (Homo sapiens [2]): 398%
Control (Homo sapiens [3]): 663%
Control (Homo sapiens [4]): 356%
Control (Homo sapiens [5]): 389%
Control (Homo sapiens [6]): 590%
Tumor growth inhibition ratio (max TGIR) (B16 [7]): 67.6%
Control (B16 [8]): 53.8%
Control (B16 [9]): 86.7%
Control (Mus musculus [10]): 251%
Control (Mus musculus [11]): 283%
Control (Mus musculus [12]): 125%
Control (Mus musculus [13]): 200%
